Experimental data as given in ChEMBL document CHEMBL3797028, “Novel S1P1 receptor agonists - Part 4: Alkylaminomethyl substituted aryl head groups” (Eur J Med Chem, 2016).
The source made the active and inactive calls. The calls are words filed in the database; no cut-off is given here.

Experiments:
[1] = Distribution coefficient, log D between 1-octonol and phosphate buffer at pH 7; assay type: physicochemical; conditions: 1-octanol/phosphate buffer
Summary of the method: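 Partition was between 1-octanol and phosphate buffer at pH 7.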

[2] = Fraction unbound in Wistar rat liver microsomes incubated for 6 hrs by LC-MS/MS based equilibrium dialysis method; assay type: ADME
Summary of the method: (§1)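 Rapid equilibrium dialysis was run on a shaker for 6 h at 37 °C. The donor side held rat plasma (pH 7.2–7.6) or 1 mg/mL rat liver microsomes in phosphate buffer pH 7.4. The receiver side held phosphate buffer pH 7.4. Both sides were measured by LC-MS/MS to give free fraction and recovery.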

[3] = Fraction unbound in Wistar rat plasma incubated for 6 hrs by LC-MS/MS based equilibrium dialysis method; assay type: ADME, cell-free; summary of the method: as §1
[4] = Selectivity ratio of EC50 for human recombinant S1PR3 expressed in CHO cell membranes to EC50 for human recombinant S1PR1 expressed in CHO cell membranes; assay type: cell-based
Summary of the method: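 Compound and membranes are pre-incubated 30 min at rt, then incubated 1 h at rt, filtered and counted. EC50 is the concentration giving 50% of S1P-defined specific binding, as the geometric mean of ≥3 independent duplicate runs. Ratio = EC50 S1PR3/EC50 S1PR1.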

[5] = Plasma concentration in Wistar rat at 10 mg/kg administered as single dose through oral gavage after 72 hrs by LC-MS/MS analysis; assay type: ADME, organism-based
Summary of the method: (§2)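 Single oral gavage dose to male Wistar rats in DMSO/7.5% succinylated gelatine (final 5% DMSO). Blood was drawn into EDTA at the lymphocyte-count timepoints. Plasma was prepared at 3000 g for 10 min at 4 °C and analysed by LC-MS/MS after protein precipitation.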

Rattus norvegicus [6] = assay: Change in circulating lymphocyte count in Wistar rat at 10 mg/kg administered as single dose through oral gavage after 24 hrs relative to control; assay type: functional
Summary of the method: (§3)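 Male Wistar rats (RccHan:WIST; n = 6) were given a single oral gavage dose of compound in DMSO plus 7.5% succinylated gelatine (final 5% DMSO). Blood lymphocytes were counted just before dosing and at later timepoints. Percent change was calculated per animal relative to the pre-dose value and compared with a vehicle-treated group, reported as the mean. A ±15% change was treated as baseline, and a reduction of about 60% or more as maximal.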

Rattus norvegicus [7] = assay: Change in circulating lymphocyte count in Wistar rat at 10 mg/kg administered as single dose through oral gavage after 3 hrs relative to control; assay type: functional; summary of the method: as §3
[8] = Apparent intrinsic clearance in Wistar rat liver microsomes at 1 uM after 2.5 to 15 mins by LC-MS/MS analysis in presence of NADPH; assay type: ADME; conditions: read-out: CLH(app)
Summary of the method: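 Compound at 1 uM starting concentration was depleted by 0.5 mg/mL rat liver microsomes in 100 mM sodium phosphate pH 7.4 at 37 °C, with shaking under air. Reactions were started with an NADPH-regenerating system. Samples were taken at 0, 2.5, 5, 10 and 15 min, quenched in ice-cold methanol and analysed by LC-MS/MS. CLint,app came from first-order decay fitting.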

Liver microsome = assay: Unbound fraction corrected apparent intrinsic clearance in Wistar rat liver microsomes at 1 uM after 2.5 to 15 mins by LC-MS/MS analysis in presence of NADPH; assay type: ADME
Summary of the method: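 Apparent CLint was measured by microsomal substrate depletion: 1 uM start, 0.5 mg/mL rat liver microsomes, pH 7.4, 37 °C, NADPH-regenerating system, sampling 0–15 min, LC-MS/MS. It was then divided by the unbound microsomal fraction, which was determined by rapid equilibrium dialysis of 1 mg/mL microsomes for 6 h at 37 °C.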

[9] = molecular target: Sphingosine 1-phosphate receptor 3 (Homo sapiens, UniProt Q99500); assay: Agonist activity at human recombinant S1PR3 expressed in CHO cell membranes assessed as [35S]GTPgammaS binding preincubated for 30 mins followed by [35S]GTPgammaS addition measured after 1 hr by topcount analysis; assay type: functional
Sphingosine 1-phosphate receptor 3, sequence (Q99500 whole entry): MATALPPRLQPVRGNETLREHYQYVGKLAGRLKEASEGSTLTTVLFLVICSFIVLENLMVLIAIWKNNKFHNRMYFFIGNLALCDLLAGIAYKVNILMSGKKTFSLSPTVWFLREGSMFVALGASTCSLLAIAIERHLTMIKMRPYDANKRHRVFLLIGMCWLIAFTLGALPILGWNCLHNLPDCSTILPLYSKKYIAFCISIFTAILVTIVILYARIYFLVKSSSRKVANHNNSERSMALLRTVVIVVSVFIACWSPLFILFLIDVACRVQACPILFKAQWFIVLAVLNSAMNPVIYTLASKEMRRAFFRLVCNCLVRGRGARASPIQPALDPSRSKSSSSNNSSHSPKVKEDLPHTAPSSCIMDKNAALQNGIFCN
Summary of the method: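 Membranes from CHO cells expressing recombinant human S1P1 or S1P3 were used. Buffer was 20 mM Hepes pH 7.4, 100 mM NaCl, 5 mM MgCl2, 0.1% fatty-acid-free BSA, 2.5% DMSO and 50 pM 35S-GTPgammaS. GDP was […] for S1P3. Compound was preincubated 30 min at rt, then incubated 1 h at rt with 35S-GTPgammaS. Bound label was collected by filtration and counted. Specific binding was taken against 10 uM S1P. EC50 was the 50%-of-specific-binding concentration, reported as the geometric mean of at least three independent duplicate runs.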

[10] = Plasma concentration in Wistar rat at 10 mg/kg administered as single dose through oral gavage after 24 hrs by LC-MS/MS analysis; assay type: ADME, organism-based; summary of the method: as §2
[11] = Apparent oral clearance in Wistar rat plasma at 1 to 10 mg/kg administered through gavage by LC-MS/MS analysis; assay type: ADME, organism-based
Summary of the method: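 Male Wistar rats received a single oral gavage dose of compound dissolved in DMSO and added to 7.5% succinylated gelatine in water (final 5% DMSO). EDTA plasma was spun at 3000 g for 10 min at 4 °C and analysed by LC-MS/MS after protein precipitation. Oral clearance was estimated from the plasma concentration–time data. In vivo intrinsic clearance used the well-stirred liver model, assuming complete absorption.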

Rattus norvegicus [12] = assay: Change in circulating lymphocyte count in Wistar rat at 10 mg/kg administered as single dose through oral gavage after 6 hrs relative to control; assay type: functional; summary of the method: as §3
Rattus norvegicus [13] = organism: Rattus norvegicus; assay: Intrinsic clearance in rat liver microsomes scaled to body weight; conditions: in vitro
[14] = molecular target: T1, Sphingosine 1-phosphate receptor 1 (Homo sapiens, UniProt P21453); assay: Agonist activity at human recombinant S1PR1 expressed in CHO cell membranes assessed as [35S]GTPgammaS binding preincubated for 30 mins followed by [35S]GTPgammaS addition measured after 1 hr by topcount analysis
T1 sequence (P21453 whole entry): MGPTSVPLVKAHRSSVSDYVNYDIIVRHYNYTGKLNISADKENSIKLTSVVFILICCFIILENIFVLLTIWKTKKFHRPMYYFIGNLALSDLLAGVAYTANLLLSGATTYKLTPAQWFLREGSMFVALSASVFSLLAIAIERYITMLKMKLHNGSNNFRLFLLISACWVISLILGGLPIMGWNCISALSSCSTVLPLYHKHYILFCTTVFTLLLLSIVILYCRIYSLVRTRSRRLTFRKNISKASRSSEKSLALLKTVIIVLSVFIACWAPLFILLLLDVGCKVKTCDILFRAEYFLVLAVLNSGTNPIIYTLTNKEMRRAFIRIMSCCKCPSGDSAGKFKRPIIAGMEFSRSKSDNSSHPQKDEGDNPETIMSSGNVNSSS

[15] = Plasma concentration in Wistar rat at 10 mg/kg administered as single dose through oral gavage after 3 hrs by LC-MS/MS analysis; assay type: ADME, organism-based; summary of the method: as §2
[16] = molecular target: T1, Sphingosine 1-phosphate receptor 1; assay: Partial agonist activity at human recombinant S1PR1 expressed in CHO cells by receptor internalization assay; assay type: cell-based
[17] = Plasma concentration in Wistar rat at 10 mg/kg administered as single dose through oral gavage after 6 hrs by LC-MS/MS analysis; assay type: ADME, organism-based; summary of the method: as §2
[18] = Drug recovery in Wistar rat liver microsomes incubated for 6 hrs by LC-MS/MS based equilibrium dialysis method; assay type: ADME; conditions: read-out: Drug recovery; summary of the method: as §1

Structure (SMILES)	logD [1]	fraction unbound at 6 h [2]	fraction unbound at 6 h [3]	Ratio EC50 [4]	concentration at 72 h [5] [ng/mL]	Activity (Rattus norvegicus [6]) [%]	Activity (Rattus norvegicus [7]) [%]	microsomal CLint at 1 µM [8] [µL/min/mg]	CL free (Liver microsome) [µL/min/mg]	EC50 [9] [nM]	concentration at 24 h [10] [ng/mL]	CL/F [11] [mL/min/kg]	Activity (Rattus norvegicus [12]) [%]	CL (Rattus norvegicus [13]) [mL/min/kg]	EC50 [14] [nM]	concentration at 3 h [15] [ng/mL]	Activity [16]	concentration at 6 h [17] [ng/mL]	recovery at 6 h [18] [%]
CCc1cc(-c2noc(-c3cc(C)cc(CN(C)CC(C)C)c3)n2)cc(C)c1OC[C@@H](O)CNC(=O)CO	> 4.1	0.027	< 0.001	48	3.7	-44	-52	20	740	100	342	8	-53	1330	2.1	1380	inactive	1120	–
CCc1cc(-c2noc(-c3cc(C)cc(CN(C)C)c3)n2)cc(C)c1OC[C@@H](O)CNC(=O)CO	2.8	0.26	0.029	–	–	21	-44	> 1250	> 4800	2000	–	–	-37	–	–	–	–	–	–
CCc1cc(-c2nc(-c3cc(C)c(OC[C@@H](O)CNC(=O)CO)c(CC)c3)no2)ccc1CN(C)C	3.8	0.11	0.005	369	–	27	-56	1010	9200	480	–	–	-61	–	1.3	–	–	–	< 80
CCCCN(C)Cc1cc(C)cc(-c2nc(-c3cc(C)c(OC[C@@H](O)CNC(=O)CO)c(CC)c3)no2)c1	> 4.1	0.025	< 0.001	163	–	-6	-60	183	7300	425	–	–	-57	–	2.6	–	–	–	< 80
CCc1cc(-c2noc(-c3cc(C)cc(CN(C)CC)c3)n2)cc(C)c1OC[C@@H](O)CNC(=O)CO	3.4	0.25	0.012	347	–	24	-57	> 1250	> 5000	1250	–	–	-58	–	3.6	–	–	–	< 80
CCc1cc(-c2noc(-c3ccc(CN(C)CC(C)C)c(C)c3)n2)cc(C)c1OC[C@@H](O)CNC(=O)CO	> 4.1	0.001	< 0.001	44	–	–	–	74	–	570	–	–	–	–	13	–	–	–	< 80
CCc1cc(-c2noc(-c3cc(C)c(CN(C)C)s3)n2)cc(C)c1OC[C@@H](O)CNC(=O)CO	3.2	0.15	0.012	–	–	5	-64	1220	8100	660	< 4	275	-56	14600	–	106	–	31	–
CCc1cc(-c2noc(-c3cc(C)nc(CN(C)CC(C)C)c3)n2)cc(C)c1OC[C@@H](O)CNC(=O)CO	3.8	0.18	0.004	175	–	1	-80	197	1090	560	< 2	80	-75	1970	3.2	385	–	176	< 80
